Here are results for eight molecules from ChEMBL document CHEMBL4613294, “Inhibition of Nonessential Bacterial Targets: Discovery of a Novel Serine O-Acetyltransferase Inhibitor” (ACS Med Chem Lett, 2020).

pIC50: −log10 of the molar value. ≈ marks a conversion by molar mass, not a printed value. Calls of active or inactive are those of the source. No cut-off for these calls is given here.

One data set has as its system Staphylococcus aureus. Briefly: Antibacterial activity against methicillin-resistant Staphylococcus aureus ATCC 33591 after 12 hrs by resazurin dye based assay. Particulars: ATCC 33591, 12 h. It counts as functional. In general terms: Resazurin is reduced to fluorescent resorufin, in cell work by metabolically active cells.
Data set [1] concerns Escherichia coli. Briefly: Antibacterial activity against Escherichia coli ATCC 25922 incubated in LB 20% minimal medium lacking cysteine for 16 to 24 hrs by CLSI-based broth microdilution assay. The data set is classed as functional. (In general: In broth dilution the organism is exposed to a series of concentrations in liquid medium.)
Data set [2] deals with Salmonella enterica subsp. enterica serovar Typhimurium. Briefly: Inhibition of Salmonella typhimurium Serine acetyltransferase expressed in Escherichia coli Tuner(TM) BL21(DE3) cells at 100 uM using acetylCo-A and L-serine as substrate measured every 27 secs for 5 mins by DNTB reagent-based UV-Visible spectrophotometric method relative to control. In a few lines: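 Recombinant StSAT activity followed indirectly with Ellman's reagent: CoASH released from acetyl-CoA plus L-Ser gives TNB, read by absorbance at pH above 7 (ε 14 000 M–1 cm–1) in 96-well format. Compounds at 100 μM, kinetic reads at 27 s intervals, % inhibition taken at 180 s endpoint. Hits at ≥40% retested at 100 μM.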

Data set [3] deals with Escherichia coli. Briefly: Antibacterial activity against Escherichia coli ATCC 25922 incubated in MHB medium for 16 to 24 hrs by CLSI-based broth microdilution assay. The data set is classed as functional.
The nature of data set [4]: Inhibition of Salmonella typhimurium Serine acetyltransferase expressed in Escherichia coli Tuner(TM) BL21(DE3) cells using acetylCo-A and L-serine as substrate measured every 27 secs for 5 mins by DNTB reagent-based UV-Visible spectrophotometric method. On the set-up: species or system Salmonella enterica subsp. enterica serovar Typhimurium.
Data set [5] has as its system Salmonella enterica subsp. enterica serovar Typhimurium. Briefly: Inhibition of Salmonella typhimurium Serine acetyltransferase expressed in Escherichia coli Tuner(TM) BL21(DE3) cells at 50 to 200 uM using acetylCo-A and L-serine as substrate measured every 27 secs for 5 mins by DNTB reagent-based UV-Visible spectrophotometric method.
The nature of data set [6]: Solubility of compound at 200 uM. The data set is classed as physicochemical.

Usually MIC stands for the least concentration at which growth counts as inhibited. Low values mean greater potency, high ones weaker potency. Turning to `CC1=C2[C@@H](OC1=O)C(=O)[C@@H]1[C@@](O)(CCC3C(C)(C)CCC[C@]31C)[C@H]2O` (some centres not stated), in the data set on Staphylococcus aureus, inhibition of growth (MIC) required 12.5 µg/mL (≈ 35.9 µM).

With `CC1(C)CCC[C@]2(C)C1CC[C@]1(O)[C@H](O)C3=C(CO)C(=O)OC3=C[C@H]12` (some centres not stated), the MIC with Staphylococcus aureus stood at 25 µg/mL (≈ 71.7 µM).

For orientation: inhibition means the relative decrease from the control value, in per cent. A word on the pIC50: it is the IC50 on a negative log10 scale, so that one unit is a factor of ten. High values mean a low IC50, low ones a high IC50. Consider `O=C(Nc1ncc([N+](=O)[O-])s1)c1csnn1`, for which the MIC with Escherichia coli [1] was 64 µg/mL (≈ 249 µM); against Escherichia coli [3], greater than 128 µg/mL. For the same molecule, in data set [2], the inhibition came out at 68%. In data set [4], this molecule gave a negative-log IC50 (pIC50) of 4.31.

As to `COc1ccc(-c2cc(C(=O)NCc3ccccc3)n[nH]2)cc1S(N)(=O)=O`, the minimal inhibitory concentration (MIC) in the data set on Escherichia coli [1] and in the data set on Escherichia coli [3] was greater than 128 µg/mL each time. In data set [2], this molecule had an inhibition of 79%. Further, the pIC50 in data set [4] is 4.28.

As to `C=CCSc1nc2c(c(=O)[nH]1)C(c1ccc(OCC(N)=O)cc1)CC(=O)N2` (configuration not stated), the MIC with Escherichia coli [1] and in the data set with Escherichia coli [3] was greater than 128 µg/mL throughout. The inhibition in data set [2] is 57%. For the same molecule, the pIC50 in data set [4] was 4.08.

Take `COc1cc(NC(=O)c2cc(-c3ccc(OC)c(S(N)(=O)=O)c3)[nH]n2)cc(OC)c1`: the minimum inhibitory concentration (MIC) in the data set with Escherichia coli [1] and with Escherichia coli [3] was greater than 128 µg/mL throughout. This molecule displayed an inhibition in data set [2] of 52%. For the same molecule, the inhibition result in data set [5] is “Active”. The solubility entry in data set [6] is “Insoluble”.

For `COc1cccc(NC(=O)c2cc(-c3ccc(OC)c(S(N)(=O)=O)c3)[nH]n2)c1`, the MIC against Escherichia coli [1] and against Escherichia coli [3] was greater than 128 µg/mL throughout. This molecule also displayed an inhibition in data set [2] of 75%. The molecule also gave a negative logarithm of the IC50 (pIC50) in data set [4] of 4.87.

As to `Cc1snnc1C(=O)Nc1ncc([N+](=O)[O-])s1`, the MIC with Escherichia coli [1] and in the data set on Escherichia coli [3] was greater than 128 µg/mL each time. The same molecule yielded an inhibition in data set [2] of 72%. In data set [4], this molecule had a pIC50 of 4.32.
